Test results reported in ChEMBL document CHEMBL1240328, “Selective compounds define Hsp90 as a major inhibitor of apoptosis in small-cell lung cancer” (Nat Chem Biol, 2007).
Calls of active or inactive are those of the source.

Experiments:
[1] = target: Heat shock protein HSP 90-beta (Homo sapiens) (UniProt P08238); assay: Binding affinity to HSP90 in human NCI-H526 cells after 24 hrs by fluorescence polarization assay; assay type: cell-based
[2] = target: Heat shock protein HSP 90-beta (Homo sapiens) (UniProt P08238); assay: Binding affinity to HSP90 in human NCI-N417 cells after 24 hrs by fluorescence polarization assay; assay type: cell-based; settings: NCI-H417
[3] = target: Heat shock protein HSP 90-beta (Homo sapiens) (UniProt P08238); assay: Binding affinity to HSP90 in human NCI-H146 cells after 24 hrs by fluorescence polarization assay; assay type: cell-based
[4] = target: Heat shock protein HSP 90-beta (Homo sapiens) (UniProt P08238); assay: Binding affinity to HSP90 in human NCI-H187 cells after 24 hrs by fluorescence polarization assay
[5] = target: Heat shock protein HSP 90-beta (Homo sapiens) (UniProt P08238); assay: Binding affinity to HSP90 in human NCI-H209 cells after 24 hrs by fluorescence polarization assay; assay type: cell-based
[6] = target: Heat shock protein HSP 90-beta (Homo sapiens) (UniProt P08238); assay: Binding affinity to HSP90 in human NCI-H510 cells after 24 hrs by fluorescence polarization assay; assay type: cell-based
[7] = target: Heat shock protein HSP 90-beta (Homo sapiens) (UniProt P08238); assay: Binding affinity to HSP90 in human NCI-H69 cells after 24 hrs by fluorescence polarization assay
[8] = target: Heat shock protein HSP 90-beta (Homo sapiens) (UniProt P08238); assay: Inhibition of HSP90-mediated proliferation of human NCI-H526 cells at 0.3 to 0.5 uM after 72 to 96 hrs by sulforhodamine B assay; assay type: cell-based
[9] = target: Heat shock protein HSP 90-beta (Homo sapiens) (UniProt P08238); assay: Inhibition of HSP90-mediated proliferation of human NCI-N417 cells at 0.3 to 0.5 uM after 72 to 96 hrs by sulforhodamine B assay; assay type: cell-based; settings: NCI-H417
[10] = target: Heat shock protein HSP 90-beta (Homo sapiens) (UniProt P08238); assay: Binding affinity to HSP90 in human SKBR3 cells after 24 hrs by fluorescence polarization assay; settings: SK-BR-3
[11] = target: Heat shock protein HSP 90-beta (Homo sapiens) (UniProt P08238); assay: Inhibition of HSP90 in chemo-resistant human H69AR cells at 100 uM after 24 hrs by fluorescence polarization assay; assay type: cell-based
Procedure, shortened: (§1)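 Competitive fluorescence polarization in lysates of H69AR, SKI-AC3 and WBA cells, prepared in HFB buffer pH 7.3 and normalized to Hsp90. Tracer was 3 nM Cy3B-geldanamycin, with incubation for 24 h at 4 °C. EC50 was defined as 50% tracer displacement.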

[12] = target: Heat shock protein HSP 90-beta (Homo sapiens) (UniProt P08238); assay: Inhibition of HSP90 in chemo-resistant human SKI-AC3 cells at 100 uM after 24 hrs by fluorescence polarization assay; assay type: cell-based; procedure, shortened: as §1
[13] = target: Heat shock protein HSP 90-beta (Homo sapiens) (UniProt P08238); assay: Inhibition of HSP90 in chemo-resistant human WBA cells at 100 uM after 24 hrs by fluorescence polarization assay; assay type: cell-based; procedure, shortened: as §1
[14] = target: Heat shock protein HSP 90-beta (Homo sapiens) (UniProt P08238); assay: Inhibition of HSP90-mediated antiapoptotic activity in human H69AR cells assessed as induction of cell growth arrest at 10 after 96 hrs by propidium iodide staining-based flow cytometry
[15] = target: Heat shock protein HSP 90-beta (Homo sapiens) (UniProt P08238); assay: Inhibition of HSP90-mediated antiapoptotic activity in human SKI-AC3 cells assessed as induction of cell growth arrest at 10 after 96 hrs by propidium iodide staining-based flow cytometry
[16] = target: Heat shock protein HSP 90-beta (Homo sapiens) (UniProt P08238); assay: Inhibition of HSP90-mediated antiapoptotic activity in human WBA cells assessed as induction of cell growth arrest at 10 after 96 hrs by propidium iodide staining-based flow cytometry
NCI-H417 [17] = assay: Anticancer activity against human NCI-N417 cells xenografted in ip dosed athymic mouse assessed as tumor caspase-3 cleavage administered daily for 5 consecutive days measured after 12 hrs post last dose by immunohistochemistry; assay type: functional, organism-based
Procedure, shortened: (§2)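 Nude athymic (nu/nu) mice carrying NCI-N417 xenografts (cells injected with Matrigel), treated once tumors were 7–9 mm in diameter. Dosing was five consecutive daily i.p. doses of 100 mg kg–1, and mice were killed 12 h after the last dose (n = 2). Tumors were analyzed by immunohistochemistry for cleaved caspase-3, Ki-67 and p-Akt, with vehicle-treated tumors as comparison.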

NCI-H417 [18] = assay: Anticancer activity against human NCI-N417 cells xenografted in ip dosed athymic mouse assessed as decrease in tumor Akt activity administered daily for 5 consecutive days measured after 12 hrs post last dose by immunohistochemistry; assay type: functional, organism-based; procedure, shortened: as §2
NCI-H417 [19] = assay: Anticancer activity against human NCI-N417 cells xenografted in athymic mouse assessed as decrease in tumor Akt activity at 75 mg/kg, ip administered daily for 5 consecutive days measured after 6 hrs post last dose by immunohistochemistry; assay type: functional, organism-based; set-up: dose 75 mg/kg
NCI-H417 [20] = assay: Anticancer activity against human NCI-N417 cells xenografted in athymic mouse assessed as tumor growth inhibition at nontoxic dose administered ip daily for 5 consecutive days measured on day 20 post tumor implantation; assay type: functional, organism-based
Procedure, shortened: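 Nude athymic mice (n = 4) bearing NCI-N417 tumors of V = 50–90 mm3 were dosed i.p. and tumor growth was monitored. Results are given as mean ± s.d.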

[21] = Drug level in tumor of human NCI-N417 cell-xenograft athymic mouse model at 75 mg/kg, ip administered as single dose after 3 hrs by HPLC/MS/MS analysis; assay type: ADME, organism-based, Neoplasm; set-up: dose 75 mg/kg, route intraperitoneal; settings: in vivo
Procedure, shortened: (§3)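 Nude mice bearing NCI-N417 xenografts received a single i.p. dose of 75 mg kg–1. Animals (n = 3) were killed at set times from 3 to 36 h. Tumors and brains were harvested and halved, and tumor drug content was quantified by HPLC/MS/MS.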

[22] = Drug level in tumor of human NCI-N417 cell-xenograft athymic mouse model at 75 mg/kg, ip administered as single dose after 6 hrs by HPLC/MS/MS analysis; assay type: ADME, organism-based, Neoplasm; set-up: dose 75 mg/kg, route intraperitoneal; settings: in vivo; procedure, shortened: as §3
[23] = Drug level in tumor of human NCI-N417 cell-xenograft athymic mouse model at 75 mg/kg, ip administered as single dose after 8 hrs by HPLC/MS/MS analysis; assay type: ADME, organism-based, Neoplasm; set-up: dose 75 mg/kg, route intraperitoneal; settings: in vivo; procedure, shortened: as §3
[24] = Drug level in tumor of human NCI-N417 cell-xenograft athymic mouse model at 75 mg/kg, ip administered as single dose after 12 hrs by HPLC/MS/MS analysis; assay type: ADME, organism-based, Neoplasm; set-up: dose 75 mg/kg, route intraperitoneal; settings: in vivo; procedure, shortened: as §3
[25] = Drug level in tumor of human NCI-N417 cell-xenograft athymic mouse model at 75 mg/kg, ip administered as single dose after 24 hrs by HPLC/MS/MS analysis; assay type: ADME, organism-based, Neoplasm; set-up: dose 75 mg/kg, route intraperitoneal; settings: in vivo; procedure, shortened: as §3
[26] = Drug level in tumor of human NCI-N417 cell-xenograft athymic mouse model at 75 mg/kg, ip administered as single dose after 36 hrs by HPLC/MS/MS analysis; assay type: ADME, organism-based, Neoplasm; set-up: dose 75 mg/kg, route intraperitoneal; settings: in vivo; procedure, shortened: as §3
[27] = target: Heat shock protein HSP 90-beta (Homo sapiens) (UniProt P08238); assay: Inhibition of HSP90-mediated proliferation of human SKBR3cells after 72 hrs by sulforhodamine B assay
[28] = target: Heat shock protein HSP 90-beta (Homo sapiens) (UniProt P08238); assay: Inhibition of HSP90-mediated proliferation of human NCI-H69 cells at 0.3 to 0.5 uM after 72 to 96 hrs by intracellular ATP level assay
[29] = target: Heat shock protein HSP 90-beta (Homo sapiens) (UniProt P08238); assay: Inhibition of HSP90-mediated proliferation of human NCI-H146 cells at 0.3 to 0.5 uM after 72 to 96 hrs by intracellular ATP level assay
[30] = target: Heat shock protein HSP 90-beta (Homo sapiens) (UniProt P08238); assay: Inhibition of HSP90-mediated proliferation of human NCI-H187 cells at 0.3 to 0.5 uM after 72 to 96 hrs by intracellular ATP level assay
[31] = target: Heat shock protein HSP 90-beta (Homo sapiens) (UniProt P08238); assay: Inhibition of HSP90-mediated proliferation of human NCI-H209 cells at 0.3 to 0.5 uM after 72 to 96 hrs by intracellular ATP level assay
[32] = target: Heat shock protein HSP 90-beta (Homo sapiens) (UniProt P08238); assay: Inhibition of HSP90-mediated proliferation of human NCI-H510 cells at 0.3 to 0.5 uM after 72 to 96 hrs by intracellular ATP level assay
NCI-H417 [33] = assay: Anticancer activity against human NCI-N417 cells xenografted in athymic mouse assessed as decrease in tumor Akt activity at 75 mg/kg, ip administered as single dose measured after 36 hrs post dose by Western blot

Heat shock protein HSP 90-beta (Homo sapiens), sequence (P08238 whole entry): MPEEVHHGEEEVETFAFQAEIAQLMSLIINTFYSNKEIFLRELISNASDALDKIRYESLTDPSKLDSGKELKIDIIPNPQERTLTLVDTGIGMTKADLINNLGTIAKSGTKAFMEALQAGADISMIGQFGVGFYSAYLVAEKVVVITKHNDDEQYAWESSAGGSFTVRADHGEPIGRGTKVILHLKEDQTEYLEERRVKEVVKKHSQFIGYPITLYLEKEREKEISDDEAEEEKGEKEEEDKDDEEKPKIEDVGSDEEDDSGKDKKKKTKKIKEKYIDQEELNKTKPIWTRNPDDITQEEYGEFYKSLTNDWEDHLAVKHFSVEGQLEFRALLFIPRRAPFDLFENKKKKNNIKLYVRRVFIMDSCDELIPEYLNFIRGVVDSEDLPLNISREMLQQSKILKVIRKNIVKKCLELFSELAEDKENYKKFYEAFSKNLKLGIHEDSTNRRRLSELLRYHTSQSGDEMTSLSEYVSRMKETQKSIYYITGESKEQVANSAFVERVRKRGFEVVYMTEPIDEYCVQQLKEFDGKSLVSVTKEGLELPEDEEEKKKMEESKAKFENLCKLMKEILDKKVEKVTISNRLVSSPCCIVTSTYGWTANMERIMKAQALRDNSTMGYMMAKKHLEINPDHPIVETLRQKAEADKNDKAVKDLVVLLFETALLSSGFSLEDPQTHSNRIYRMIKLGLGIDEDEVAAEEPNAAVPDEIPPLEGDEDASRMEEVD

Activity [1]: Active
Activity [2]: Active
Activity [3]: Active
Activity [4]: Active
Activity [5]: Active
Activity [6]: Active
Activity [7]: Active
inhibition [8]: 50%
inhibition [9]: 50%
Activity [10]: Active
inhibition [11]: Active
inhibition [12]: Active
inhibition [13]: Active
Activity [14]: Active
Activity [15]: Active
Activity [16]: Active
Drug uptake [21]: Active
Drug uptake [22]: Active
Drug uptake [23]: Active
Drug uptake [24]: Active
Drug uptake [25]: Active
Drug uptake [26]: Active
inhibition [27]: Active
inhibition [28]: 50%
inhibition [29]: 50%
inhibition [30]: 50%
inhibition [31]: 50%
inhibition [32]: 50%
SMILES: CC(C)NCCCn1c(Sc2cc3c(cc2I)OCO3)nc2c(N)ncnc21 [PU-H71]
Activity (NCI-H417 [17]): Dose-dependent effect
inhibition (NCI-H417 [18]): Dose-dependent effect
Activity (NCI-H417 [19]): Active
inhibition (NCI-H417 [20]): Active
Activity (NCI-H417 [33]): Active
